Measured values pooled from the literature.
Each line is one published result; the experiments were not run side by side.
Target: Serine/threonine-protein kinase TNNI3K (TNNI3K, Homo sapiens, UniProt Q59H18)
Sequence (Q59H18 1-835, as in one of the studies): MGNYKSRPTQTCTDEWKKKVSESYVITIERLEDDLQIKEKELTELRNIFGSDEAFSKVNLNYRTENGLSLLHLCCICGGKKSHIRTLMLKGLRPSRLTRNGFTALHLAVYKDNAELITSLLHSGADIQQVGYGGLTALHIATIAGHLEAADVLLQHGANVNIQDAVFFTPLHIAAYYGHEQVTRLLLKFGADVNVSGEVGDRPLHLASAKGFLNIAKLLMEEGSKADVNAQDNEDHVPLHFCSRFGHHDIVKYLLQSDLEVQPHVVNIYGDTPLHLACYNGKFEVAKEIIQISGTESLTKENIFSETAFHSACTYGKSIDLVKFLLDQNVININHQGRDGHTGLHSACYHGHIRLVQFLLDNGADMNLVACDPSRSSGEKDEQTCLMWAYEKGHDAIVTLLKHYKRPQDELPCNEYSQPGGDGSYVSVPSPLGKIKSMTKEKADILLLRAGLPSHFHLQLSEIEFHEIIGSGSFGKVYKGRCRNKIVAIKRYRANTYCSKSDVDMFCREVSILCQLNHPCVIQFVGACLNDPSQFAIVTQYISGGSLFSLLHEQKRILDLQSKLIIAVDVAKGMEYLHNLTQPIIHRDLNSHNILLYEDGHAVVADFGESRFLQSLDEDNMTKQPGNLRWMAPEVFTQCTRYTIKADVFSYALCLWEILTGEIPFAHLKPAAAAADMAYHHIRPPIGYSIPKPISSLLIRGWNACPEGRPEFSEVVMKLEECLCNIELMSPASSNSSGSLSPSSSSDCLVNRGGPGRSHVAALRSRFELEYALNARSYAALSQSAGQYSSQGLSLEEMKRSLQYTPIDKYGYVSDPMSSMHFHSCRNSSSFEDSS

Compound | effect on | method | concentration | remaining binding [%]
CN(C)c1nccc(-c2cnn3ncccc23)n1 | binding |  | 1 µM | 100
O=C(NCCCC1CCCCC1)c1ccc(CNC(=O)c2cnn(-c3ccccc3)c2C(F)(F)F)cc1 | cell-free assay | competition with immobilised ligand | 0.1 µM | 79
C[C@H]1CCN(c2nccc(-c3cnn4ncccc34)n2)C1 | binding |  | 1 µM | 100
Nc1ncc2c(n1)-c1c([nH]c3ccc(C#CC4CC4)cc13)CCCC2 | binding | competition with immobilised ligand | 1 µM | 94
Nc1cnc(N2CCc3cc(S(=O)(=O)Nc4c(F)cc(Cl)cc4F)cc(N4CCCC4=O)c32)nc1 | binding | competition with immobilised ligand | 1 µM | 49
C[C@@H](c1ccc(-n2cnc3c(N)ncnc32)cc1)N1CCc2nn(C)c(Cc3ccccc3)c2C1=O | binding | competition with immobilised ligand | 0.1 µM | 88
Cc1c[nH]c2nccc(Oc3c(F)cc(Nc4cc(Cl)nc(N)n4)cc3F)c12 | cell-free assay | competition with immobilised ligand | 0.1 µM | 98
O=C(c1ccc(Nc2ncc(Cl)c(-c3cc4ccccc4s3)n2)cc1)N1CCC(N2CCCC2)CC1 | binding | competition with immobilised ligand | 1 µM | 50
CN(C)c1ncc(F)c(-c2cnn3ncccc23)n1 | binding |  | 1 µM | 100
O=C(c1ccc(Nc2nccc(-c3cc4ccccc4s3)n2)cc1)N1CCC(N2CCCC2)CC1 | binding | competition with immobilised ligand | 1 µM | 71
c1cncc(-c2cccc(Nc3nccc(NC4CCCCC4)n3)c2)c1 | binding | competition with immobilised ligand | 10 µM | 95
Cc1noc([C@H]2C[C@@H](c3ccc(C(F)(F)F)cc3)CN(C(=O)N3CCS(=O)(=O)C3)C2)n1 | cell-free assay | competition with immobilised ligand | 1 µM | 100
N[C@H]1CCN(c2nccc(-c3cnn4ncccc34)n2)C1 | binding |  | 1 µM | 100
COc1cnc(Nc2cccc(S(N)(=O)=O)c2)nc1N1CCN(c2ccccc2)CC1 | binding | competition with immobilised ligand | 1 µM | 96
O=C(c1ccc(Nc2ncc(Cl)c(-c3ccc(Cl)s3)n2)cc1)N1CCC(N2CCCC2)CC1 | binding | competition with immobilised ligand | 1 µM | 50
Cc1cnn2ncc(-c3ccnc(N(C)C)n3)c2c1 | binding |  | 1 µM | 100
C=CC(=O)N1CCC(C(=O)NCC(=O)N2CCN(c3nc(-c4cnc(N)nc4C(F)F)nc(N4CCOCC4)n3)CC2)CC1 | binding | competition with immobilised ligand | 1 µM | 100
Cc1nc(N2CC[C@@H](O)C2)ncc1-c1cc(C(F)(F)F)cc2[nH]ncc12 | cell-free assay | competition with immobilised ligand | 1 µM | 87
CNC(=O)[C@@H]1CC[C@@H](n2c(-c3ccc4cnccc4c3)nc3ccc(C(=O)NCc4cccc(C(N)=O)c4)cc32)C1 | binding | competition with immobilised ligand | 1 µM | 100
Cn1nc(C(F)(F)F)cc1-c1cnc(N2CCc3cc(S(=O)(=O)Nc4c(F)cc(Cl)cc4F)cc(N4CCCC4=O)c32)nc1 | cell-free assay | competition with immobilised ligand | 1 µM | 65
CC1CCCN1c1nccc(-c2cnn3ncccc23)n1 (stereo not shown) | binding |  | 1 µM | 99
O=C(Nc1c[nH]nc1C(=O)NC1CCNCC1)c1cc(F)cc(F)c1 | binding | competition with immobilised ligand | 1 µM | 95
